# High-throughput results as filed in PubChem BioAssay.
# PRMT1 inh – inhibitors of human PRMT1 | Q99873 | recombinant PRMT1, activity-based probe fluorescence polarization | inhibition, % at 2.79 µM | 370,000 compounds, 1.3% hits | AID 652257;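 active = inhibition above about 21% made by adding two undisclosed values, limit read from the data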
# mABHD4 FP – inhibits mouse alpha/beta hydrolase domain 4; Q8VD66; purified mABHD4, FP-Rh probe fluorescence polarization; inhibition, % at 8.92 µM; 370,000 compounds, 0.54% hits; AID 720543;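 active = inhibition exceeding the mean over every tested compound plus 3 SD, cut at about 30% in these data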;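 note: 0% = plate median of compound wells and 100% = S159A mutant with DMSO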
# Target sequence (Q8VD66 whole entry, looked up, the tested form may be a part): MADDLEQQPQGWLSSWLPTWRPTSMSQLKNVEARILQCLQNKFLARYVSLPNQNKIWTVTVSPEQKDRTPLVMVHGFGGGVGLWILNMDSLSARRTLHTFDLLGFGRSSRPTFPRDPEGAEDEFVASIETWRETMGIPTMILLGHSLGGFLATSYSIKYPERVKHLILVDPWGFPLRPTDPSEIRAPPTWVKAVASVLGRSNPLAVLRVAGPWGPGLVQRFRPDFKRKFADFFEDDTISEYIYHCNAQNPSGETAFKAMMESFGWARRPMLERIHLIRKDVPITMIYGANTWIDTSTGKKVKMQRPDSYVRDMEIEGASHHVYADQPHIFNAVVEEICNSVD
#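 Test system: mABHD4 protein | Buffer or medium: HEPES pH 7.0 buffer, 150 mM NaCl, 0.01% Pluronic F-127 | Probe or stimulus: FP-Rh fluorescent activity-based probe, added after compound pre-incubation | Timing: Pre-incubation 45 min, probe exposure 60 min, at 25 °C | Technique: Fluorescence polarization, excitation 525 nm, emission 598 nm, BODIPY TMR filters | Repeats: Single well per compound (singlicate)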
# TCR-CD3 inh – human TCR-CD3 binding inhibition; TAMRA-labeled TCR probe fluorescence, biochemical; inhibition, % at 9.4 µM; 360,000 compounds, 0.37% hits; AID 651800; in the data active = inhibition above about 19%;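 note: recombinant mutant TCR 2C K166C tagged with TAMRA read by polarization; 0% = receptor in buffer alone and 100% = receptor with positive control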
# HTRA1 inh – HTRA1 (human) protease inhibition; inhibition, % at 5.96 µM; 340,000 compounds, 0.5% hits; recombinant HTRA1, FP-rhodamine activity-based probe, fluorescence polarization; in the data active = inhibition above about 36%;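 note: 0% = enzyme with DMSO and 100% = wells lacking enzyme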
# SIAE inh – inhibitors of human sialic acid acetylesterase SIAE; SIAE FP-Rh probe binding, fluorescence polarization; 370,000 compounds, 0.69% hits; inhibition, % at 9.66 µM; Q9HAT2;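 active = inhibition above a cutoff: mean of compounds within the control limits plus 3 SD of those, cut at about 17% in these data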;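 note: 0% = plate median of compound wells and 100% = probe without SIAE protein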
# PRMT1 confirm – PRMT1 (human) inhibition, FP confirmation | shares compounds with PRMT1 inh | recombinant His-PRMT1, activity-based probe fluorescence polarization | inhibition, % at 2.79 µM | 3,300 compounds, 42% hits | AID 687036;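 active = mean inhibition across replicates above the hit cutoff derived for the earlier primary screen, cut at about 22% in these data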
# * = called active by the depositor; . = not tested or not shown. Rows were chosen to be rich in hits. Some 2.7% of all compounds tested hit in one or more screens of this group.
SMILES,PRMT1 inh,mABHD4 FP,TCR-CD3 inh,HTRA1 inh,SIAE inh,PRMT1 confirm
CCOc1cc(N2CCOCC2)c(OCC)cc1NC(=O)CN1CCCC1,3,7,2,1,8,.
COc1ccc(C=NNc2nc3ccccc3s2)cc1,2,9,5,2,9,.
CC(=NNC(=S)N1CC2CCC(CC2)C1)c1cnccn1,25*,9,1,13,0,2
Nc1cccc(C(=O)N/N=C/c2ccsc2)c1,-3,1,-1,5,5,.
CNc1nc(NCCOc2ccccc2Cl)c2sccc2n1,-1,7,-6,.,-2,.
CCN(CC(=O)NCCCN1CCOCC1)S(=O)(=O)c1ccc(F)cc1,5,-2,-3,-7,0,.
Cc1cc(C)c2c(=O)n(CC(=O)Nc3ccc(Br)c(C)c3)sc2n1,93*,4,5,-5,1,97*
COc1ccc(NC(=O)CSc2c3c(nc4ccccc24)CCCC3)c(OC)c1,26*,5,3,-7,3,26*
COC(=O)[C@]12CCCCC=C1N(Cc1ccc(OC)cc1)C(=O)[C@@H]2CC(=O)N1CCN(C(=O)c2ccco2)CC1,2,1,.,.,-2,.
Cc1cc(C)c2c(=O)n(CC(=O)Nc3cccc(Cl)c3C)sc2n1,97*,11,2,3,6,92*
CCOC(=O)[C@@H]1CSCCS(=O)(=O)N1C(=O)[C@H](CCSC)NC(=O)OC(C)(C)C,3,-13,0,.,5,.
O=C(CCNc1ccc(F)cc1)c1cc2ccccc2o1,49*,-12,1,-3,2,42*
O=C(O)c1ccc(S(=O)(=O)c2ccc([N+](=O)[O-])cc2[N+](=O)[O-])cc1,30*,9,-11,5,3,27*
O=C(CSCC(=O)c1ccccc1)Nc1ccccc1Cl,99*,8,-4,-2,3,28*
O=C(O)CCCCN1C(=O)C=CC1=O,77*,7,-3,.,1,95*
COc1ccc(NC(=O)c2ccccc2[N+](=O)[O-])cc1,0,-8,12,-2,2,.
S=C(Nc1ccccc1Cl)OCCN1CCCC12CCC(c1ccccc1)CC2 (stereo not given),57*,4,.,.,2,41*
Cc1cc(Cl)c2ccc3ccccc3c2n1,-1,-3,3,1,4,.
Cc1nc2ccccn2c1-c1ccnc(=S)[nH]1,79*,-2,-3,-2,5,38*
OCc1ccccc1CNCc1ccccc1,0,-1,6,3,2,.
Cc1ccc2nc(-c3ccco3)c(Cc3ccccc3)n2c1,19,14,4,.,8,.
Nc1ccc(-c2nc3ccc(N)cc3o2)cc1,-3,3,-2,-1,4,.
COc1ccc(S(=O)(=O)N2CCCCCC2)cc1C(=O)N(C)CCOc1ccc(Cl)cc1,-1,-3,3,-9,-4,.
Cc1cc2nc(-c3ccc(C#N)cc3)c(Cc3cccc(F)c3)n2c(C)c1Br,4,-15,2,.,-4,.
Cc1ccc(/C=N/n2c(-c3cccs3)n[nH]c2=S)cc1,25*,4,1,3,-1,13
SMILES,PRMT1 inh,mABHD4 FP,TCR-CD3 inh,HTRA1 inh,SIAE inh,PRMT1 confirm
Cc1ccc(/C=C2/NC(=O)N(Cc3ccccc3)C2=O)o1,66*,13,7,7,14,15
CCOC(=O)c1c(NC(=O)c2ccccc2C(=O)O)sc2c1CCCC2,7,-6,1,-2,-11,.
Cc1ccc(CNC(=O)CCCn2nc(C)c3c(C)n(-c4ccccc4)nc3c2=O)cc1,-2,-3,5,1,-1,.
Cn1nc(-c2ccccc2)cc1NC(=O)[C@@H]1O[C@H](CO)[C@H](O)[C@H](O)[C@H]1O,-1,0,1,.,4,.
CCC[C@H]1[C@@H](N(C)CC2CCCCC2)CC[C@@]23CCCN2C(=O)CCC[C@@H]13,-1,3,.,.,-3,.
CCc1c(O)nc(SCC(=O)Nc2c(C)cccc2C)n(-c2ccc(F)cc2)c1=O,14,-1,0,9,-3,.
CCOC(=O)c1[nH]c(=S)n(-c2ccccc2)c1C(=O)OCC,48*,-8,-7,7,5,7
Cc1cc(-c2n[nH]c(=S)n2/N=C/C(Cl)=C/c2ccccc2)n[nH]1,26*,-5,3,-1,-5,15
O=C1c2cccc3c(N4CCCCC4)ccc(c23)C(=O)N1CCO,40*,-2,4,-13,-11,13
O=C(CC1C(=O)OCC2CCCCN21)Nc1ccccc1C(F)(F)F (stereo not given),48*,9,-2,-1,-4,4
CC(C)C(OC(=O)c1ccc(Cl)nc1)C(=O)NC1CCCCC1 (stereo not given),-3,-4,4,-2,1,.
O=C1CC(Sc2nnnn2C2CCCCC2)C(=O)N1c1ccccc1 (stereo not given),75*,9,-1,-12,-1,73*
Cc1cc(C(=O)CSc2nnc(-c3cccnc3)n2-c2ccccc2F)c(C)n1CC1CCCO1 (stereo not given),27*,-1,6,3,1,8
Cc1ccc(C)c(NC(=S)c2nc3ccccc3s2)c1,29*,-8,-4,6,-2,9
COCCNC(=S)c1ccc(Br)cc1,36*,-3,4,4,5,8
O=c1c2ccccc2nc(SCc2nnc(-c3ccccc3Br)o2)n1Cc1ccco1,69*,-15,6,-32,-7,58*
COC(=O)c1ccc(COc2cccc(C)c2C)cc1,1,-5,-3,-2,5,.
CCOC(=O)c1ccc(CC(=O)c2ccc(O)cc2O)o1,7,0,-2,-4,-3,.
COc1ccc(C=Cc2ccc3ccccc3n2)c(OC)c1,147*,15,9,-13,9,7
CSc1ccc(C2C(C(=O)c3ccco3)=C(O)C(=O)N2c2nnc(SC)s2)cc1 (stereo not given),65*,-15,-4,-9,2,34*
O=C(c1nnsc1S(=O)c1ccc(Cl)cc1)N1CCOCC1 (stereo not given),54*,4,4,2,17,66*
O=C(N[C@@H](Cc1cccnc1)C(=O)N1CCC[C@H]1C(=O)NCCc1ccccc1Cl)C1CC1,3,3,2,.,2,.
COc1ccc2c(c1)c(C(=O)N/N=C/c1ccc(Br)cc1)c(C)n2C,-3,-2,7,-17,0,.
